Test [1] in a line: Inhibitory activity against phytohemagglutininin A-induced proliferation of human lymphocytes. The test is classed as functional. The gist of the method:
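Human lymphocytes stimulated with phytohemagglutinin A were incubated in vitro with increasing concentrations of each chalcone, and inhibition of their proliferation was measured.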

Another test concerns Leishmania donovani. Kind of test: Tested in vitro for anti-leishmanial activity against Leishmania donovani. The test is classed as functional, organism-based. The gist of the method: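 In vitro assay using Leishmania donovani promastigotes incubated with increasing chalcone concentrations, with inhibition of parasite proliferation as the read-out.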
Test [2] is described as follows: Inhibitory activity against phytohemagglutininin A-induced proliferation of human lymphocytes; Not tested due to low solubility. Type of test: functional.

By IC50 is commonly meant the midpoint of a concentration-inhibition curve. Read a low IC50 as greater potency in that assay.

As to `COc1ccc(C(=O)/C=C/c2ccc(Cl)cc2Cl)c(OC)c1OC`, the IC50 in test [1] stood at 7.8 µM; in the test with Leishmania donovani it was 6.3 µM. `COc1ccc(C(=O)/C=C/c2ccc(F)cc2F)c(OC)c1`: the IC50 in test [1] came out at 12 µM; in the test with Leishmania donovani, 27 µM.

Take `CN(C)c1ccc(/C=C/C(=O)c2ccc(O)cc2)cc1`: the IC50 is 130 µM in test [1] and 79 µM in the test with Leishmania donovani. Consider `CCCCOc1ccc(C(=O)/C=C/c2ccc(OC)cc2OC)cc1`, for which the IC50 entry was “Not Active” in test [2] and 95 µM in the test on Leishmania donovani. With `C=CCOc1ccc(C(=O)/C=C/c2cccc(OC)c2OC)cc1`, the IC50 in test [1] is 96 µM; in the test with Leishmania donovani it was 49 µM.

On to `COc1cc(/C=C/C(=O)c2ccc([N+](=O)[O-])cc2)cc(OC)c1`, for which the IC50 in test [1] stood at 20 µM; in the test with Leishmania donovani, 16 µM.

Turning to `CCCCOc1ccccc1C(=O)/C=C/c1cc(OC)cc(OC)c1`, the IC50 came to 13 µM in test [1] and 7.2 µM in the test with Leishmania donovani. The matching figures for `C=CCOc1ccc(C(=O)/C=C/c2c(OC)cccc2OC)cc1`: 96 µM and 81 µM. As to `COc1cccc(/C=C/C(=O)c2ccc(O)cc2)c1OC`, the values for the IC50 (in test [1]; in the test on Leishmania donovani) were 70 µM and 89 µM, respectively. For `COc1ccc(C(=O)/C=C/c2ccccc2[N+](=O)[O-])c(OC)c1OC` the same measures were 7 µM and 5.9 µM. `COc1cccc(OC)c1/C=C/C(=O)c1ccc(O)cc1`: the IC50 in test [1] came to 60 µM; in the test on Leishmania donovani, 82 µM.

As to `COc1ccc(/C=C/C(=O)c2ccc(F)cc2F)c(OC)c1`, the IC50 was 74 µM in test [1] and 26 µM in the test with Leishmania donovani. As to `COc1ccc(/C=C/C(=O)c2ccccc2O)c(OC)c1`, the figures for the IC50 (in test [1]; in the test with Leishmania donovani) were 144 µM and 35 µM, respectively. As for `COc1cc(O)ccc1/C=C/C(=O)c1ccc(N(C)C)cc1`, the figures for the IC50 (in test [1]; in the test with Leishmania donovani) were 111 µM and 49 µM, respectively. Consider `COc1cc(/C=C/C(=O)c2ccccc2O)cc(OC)c1`, for which the IC50 in test [1] amounted to 8.1 µM; with Leishmania donovani, 3.8 µM. Take `COc1cc(/C=C/C(=O)c2ccc(O)cc2)cc(OC)c1`: the IC50 was 14 µM in test [1] and 12 µM in the test on Leishmania donovani. For the compound `COc1cc(/C=C/C(=O)c2ccccc2F)cc(OC)c1`, the IC50 worked out at 6 µM in test [1] and 3.5 µM in the test with Leishmania donovani. `COc1ccc(OC)c(C(=O)/C=C/c2ccc(Cl)cc2Cl)c1`: the IC50 in test [1] was 5.7 µM; with Leishmania donovani, 7.8 µM. In the case of `COc1cc(/C=C/C(=O)c2cccc(O)c2)cc(OC)c1`, the results for the IC50 (in test [1]; in the test with Leishmania donovani) were 3.2 µM and 3.7 µM, respectively. The matching figures for `COc1ccc(/C=C/C(=O)c2ccccc2Br)c(OC)c1`: 35 µM and 14 µM. For `COc1cc(OC)c(OC)cc1/C=C/C(=O)c1ccc(O)cc1` the same measures were 28 µM and 16 µM. Take `COc1ccc(/C=C/C(=O)c2ccccc2)c(OC)c1`: the IC50 in test [1] was 48 µM; with Leishmania donovani it was 15 µM. Consider `C=CCOc1ccc(C(=O)/C=C/c2cc(OC)c(OC)c(OC)c2)cc1`, for which the IC50 turned out to be 30 µM in test [1] and 41 µM in the test with Leishmania donovani. In the case of `COc1ccc(/C=C/C(=O)c2cccc(Br)c2)c(OC)c1`, the IC50 came out at 37 µM in test [1] and 16 µM in the test with Leishmania donovani. As for `COc1ccc(/C=C/C(=O)c2ccccc2OC)c(OC)c1`, the IC50 in test [1] turned out to be 26 µM; in the test on Leishmania donovani, 16 µM.

`CCCCOc1ccc(C(=O)/C=C/c2c(OC)cccc2OC)cc1`: the IC50 in the test with Leishmania donovani amounted to 104 µM.

Consider `CCCCOc1cccc(C(=O)/C=C/c2ccc(OC)cc2OC)c1`, for which the IC50 in test [1] was 65 µM; with Leishmania donovani it was 20 µM. Turning to `COc1ccc(C(=O)/C=C/c2ccc(F)c(F)c2)c(OC)c1`, the IC50 in test [1] came out at 5.3 µM; in the test on Leishmania donovani, 16 µM. For the compound `COc1cccc(C(=O)/C=C/c2ccc(OC)cc2OC)c1`, the IC50 in test [1] was determined as 42 µM; in the test on Leishmania donovani, 18 µM. Turning to `CCCCOc1ccccc1/C=C/C(=O)c1ccc(OC)c(OC)c1OC`, the values for the IC50 (in test [1]; in the test with Leishmania donovani) were 52 µM and 26 µM, respectively.

Turning to `O=C(/C=C/c1ccc([N+](=O)[O-])cc1)c1ccc([N+](=O)[O-])cc1`, the IC50 was found to be 51 µM in test [1] and 26 µM with Leishmania donovani. Turning to `COc1ccc(C(=O)/C=C/c2cccc(Oc3ccccc3)c2)c(OC)c1OC`, the IC50 came out at 17 µM in test [1] and 8.7 µM with Leishmania donovani. In the case of `COc1ccc(C(=O)/C=C/c2ccc([N+](C)(C)C)cc2)c(OC)c1OC`, the values for the IC50 (in test [1]; in the test on Leishmania donovani) were 35 µM and 21 µM, respectively. Regarding `COc1ccc(C(=O)/C=C/c2cccc(N(C)C)c2)c(OC)c1OC`, the IC50 in test [1] was determined as 26 µM; with Leishmania donovani, 20 µM. Turning to `O=C(/C=C/c1ccccc1)c1ccc(F)cc1`, the IC50 in test [1] stood at 23 µM; in the test with Leishmania donovani it was 15 µM. On to `COc1ccc(C(=O)/C=C/c2ccccc2O)c(OC)c1OC`, for which the IC50 is 9 µM in test [1] and 9.3 µM in the test on Leishmania donovani.

On to `O=C(/C=C/c1ccc(Oc2ccccc2)cc1)c1ccc(F)cc1`, for which the IC50 in test [1] turned out to be 33 µM; with Leishmania donovani, 42 µM. For `COc1ccc(/C=C/C(=O)c2cccc([N+](=O)[O-])c2)c(OC)c1` the same measures were 18 µM and 8.6 µM. Take `COc1cc(OC)c(/C=C/C(=O)c2ccc(O)cc2)c(OC)c1`: the figures for the IC50 (in test [1]; with Leishmania donovani) were 44 µM and 106 µM, respectively. In the case of `COc1ccc(C(=O)/C=C/c2ccc(C#N)cc2)c(OC)c1OC`, the IC50 in test [1] is 5.4 µM; in the test with Leishmania donovani, 8.6 µM.

As to `CCCCCCc1cc(/C=C/C(=O)c2ccc(O)cc2)c(OC)cc1O`, the results for the IC50 (in test [1]; in the test on Leishmania donovani) were 46 µM and 9.7 µM, respectively. Take `COc1cc(/C=C/C(=O)c2ccccc2[N+](=O)[O-])cc(OC)c1`: the IC50 worked out at 3.7 µM in test [1] and 3.4 µM in the test on Leishmania donovani. In the case of `CCCCOc1ccc(C(=O)/C=C/c2cc(OC)cc(OC)c2)cc1`, the IC50 in test [1] is 52 µM; with Leishmania donovani, 35 µM.

Turning to `COc1cc(/C=C/C(=O)c2cccc(F)c2)cc(OC)c1`, the IC50 in test [1] was found to be 9.2 µM; in the test on Leishmania donovani, 5.5 µM. In the case of `C=CCOc1ccc(C(=O)/C=C/c2ccc(OC)c(OC)c2)cc1`, the IC50 in test [1] worked out at 51 µM; with Leishmania donovani it was 60 µM. For `C=CCOc1ccc(C(=O)/C=C/c2cc(OC)ccc2OC)cc1`, the IC50 in test [1] came out at 55 µM; in the test with Leishmania donovani it was 73 µM.

Take `CCCCCCOc1ccc(C(=O)/C=C/c2ccccc2)cc1`: the IC50 is 99 µM in test [1] and 62 µM with Leishmania donovani. As for `CCCc1cc(/C=C/C(=O)c2ccc(O)cc2)c(OC)cc1O`, the IC50 in test [1] stood at 41 µM; in the test on Leishmania donovani, 26 µM. Regarding `COc1cc(/C=C/C(=O)c2ccc(OC)c(OC)c2OC)cc(OC)c1`, the figures for the IC50 (in test [1]; in the test with Leishmania donovani) were 8.7 µM and 8.3 µM, respectively. With `C=CCOc1ccc(C(=O)/C=C/c2cc(OC)c(CCCCCC)c(OC)c2)cc1`, the IC50 amounted to 15 µM in test [1] and 19 µM in the test on Leishmania donovani. With `O=C(/C=C/c1ccc(F)cc1)c1ccc(C2CCCCC2)cc1`, the results for the IC50 (in test [1]; in the test with Leishmania donovani) were 74 µM and 27 µM, respectively. The matching figures for `COc1ccc(C(=O)/C=C/c2cccc(F)c2)c(OC)c1OC`: 6.4 µM and 9.7 µM. Take `COc1cc(/C=C/C(=O)c2ccc(C3CCCCC3)cc2)cc(OC)c1`: the IC50 in test [1] is 39 µM; in the test on Leishmania donovani, 31 µM. For `COc1ccc(C(=O)/C=C/c2cccc([N+](=O)[O-])c2)c(OC)c1OC` the same measures were 36 µM and 17 µM.

Regarding `COc1c(/C=C/C(=O)c2ccc(O)cc2)ccc(O)c1C`, the IC50 is 27 µM in test [1] and 22 µM in the test with Leishmania donovani.

With `C=CCOc1ccc(C(=O)/C=C/c2cc(OCC=C)ccc2OCC=C)cc1`, the IC50 in test [1] worked out at 61 µM; in the test with Leishmania donovani it was 38 µM.

Turning to `COc1cc(/C=C/C(=O)c2ccccc2N(C)C)cc(OC)c1`, the figures for the half-inhibitory concentration (IC50) (in test [1]; in the test on Leishmania donovani) were 5.7 µM and 7.3 µM, respectively. Regarding `COc1cc(O)cc(C)c1/C=C/C(=O)c1ccc(O)cc1`, the IC50 is 53 µM in test [1] and 39 µM in the test with Leishmania donovani. With `O=C(/C=C/c1ccc(F)cc1)c1ccc(F)cc1`, the IC50 came out at 22 µM in test [1] and 15 µM in the test on Leishmania donovani. The matching figures for `COc1ccc(OC)c(/C=C/C(=O)c2ccc(O)cc2)c1`: 22 µM and 23 µM. For `C=CCOc1ccc(C(=O)/C=C/c2cc(OC)cc(OC)c2)cc1` the same measures were 25 µM and 27 µM. For `COc1ccc(/C=C/C(=O)c2ccc(O)cc2)c(OC)c1` the same measures were 71 µM and 48 µM. With `COc1cc(/C=C/C(=O)c2cccc(N(C)C)c2)cc(OC)c1`, the IC50 stood at 5 µM in test [1] and 5.8 µM in the test on Leishmania donovani. On to `C=CCOc1ccccc1C(=O)/C=C/c1ccc(OC)cc1OC`, for which the values for the IC50 result (in test [2]; in the test with Leishmania donovani) were “Not Active” and 5 µM, respectively.

`COc1ccc(C(=O)/C=C/c2ccccc2F)c(OC)c1OC`: the IC50 in test [1] turned out to be 11 µM; in the test on Leishmania donovani, 15 µM. As to `O=C(/C=C/c1ccccc1)c1ccc(O)cc1` [4'-HYDROXYCHALCONE], the concentration for half-maximal inhibition (IC50) turned out to be 28 µM in test [1] and 16 µM with Leishmania donovani.

For the compound `O=C(/C=C/c1ccc(O)cc1)c1ccc(O)cc1` [4,4'-DIHYDROXYCHALCONE], the IC50 was 59 µM in test [1] and 83 µM in the test on Leishmania donovani. For `COc1ccc(/C=C/C(=O)c2ccc(OC)cc2)cc1` [4,4'-DIMETHOXYCHALCONE], the IC50 in test [1] was determined as 112 µM; in the test on Leishmania donovani, 106 µM.

For `O=C(/C=C/c1ccc(O)c(O)c1)c1ccc(O)cc1O` [BUTEIN], the IC50 in test [1] worked out at 16 µM; with Leishmania donovani, 66 µM. For `O=C(/C=C/c1ccccc1)c1ccccc1` [CHALCONE] the same measures were 21 µM and 20 µM. On to `COc1cc(O)ccc1/C=C/C(=O)c1ccc(O)cc1` [ECHINATIN], for which the half-maximal inhibitory concentration (IC50) in test [1] was found to be 94 µM; in the test with Leishmania donovani it was 68 µM. The matching figures for `COc1cc(/C=C/C(=O)c2ccc(O)cc2O)ccc1O` [HOMOBUTEIN]: 31 µM and 16 µM. Regarding `C=CC(C)(C)c1cc(/C=C/C(=O)c2ccc(O)cc2)c(OC)cc1O` [LICOAGROCHACONE A], the IC50 in test [1] was 48 µM; in the test on Leishmania donovani it was 13 µM.
